# The entries come from a sample that favours hits as a whole.
# A1 inh = inhibitors of the anti-apoptotic protein A1, read as caspase activation; MEF A1-2A-BIM cells, Caspase-Glo 3/7 luminescence, 3 h; percent of clofoctol response, vehicle zero; caspase activation, % (concentration not given with the values); actives 0.066% (n = 330,000); AID 2462;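 active means over half of replicate activation scores above 10%, or exactly half above 10 with the replicate mean above 10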
# CHOP inhibitor = CHOP inhibition in unfolded protein response | inhibition, % at 10 µM | CHO-K1 CHOP-promoter luciferase, tunicamycin-induced, 15-18 h | actives 3.8% (n = 220,000);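 active means compounds that reduced the stress-induced luciferase reporter signal by more than about 70% of percent inhibition, limit read from the data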;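 further: 0% = tunicamycin plus vehicle and 100% = wells without tunicamycin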
# XBP1 UPR activ = activators of adaptive arm of unfolded protein response (XBP1); CHO-XBP1 luciferase reporter, IRE1-XBP1 UPR activation, luminescence; percent of tunicamycin response, DMSO as zero; activation, % at 20 µM; actives 0.33% (n = 330,000); AID 463104;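 active means versus positive control, 20 µM dose yields 30% or more activation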;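 further: 100% = tunicamycin at 10 µg/mL and 0% = DMSO only wells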
#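 Material: CHO-XBP1 cells stably carrying IRE1-XBP1-driven luciferase reporter / Amount: 1000 cells per well / Compound: 20 µM, 1% DMSO / Times: 6 h treatment, 37 °C / Detection: luciferase luminescence / Measure: % activation of reporter signal versus tunicamycin and DMSO controls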
# CHOP UPR activ = apoptotic UPR (CHOP) activation; CHO-CHOP luciferase reporter, luminescence; percent of tunicamycin response over DMSO baseline; activation, % at 10 µM; actives 0.34% (n = 330,000);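 active means at 10 µM dose, activation of 40% or more, normalized to positive control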;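 further: 100% = tunicamycin at 10 µg/mL and 0% = DMSO alone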
#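 assay system = CHO CHOP reporter cells | amount = 500 CHO-CHOP cells per well | buffer or medium = F12 with 10% FBS | incubation = 16-18 h cell attachment, then 6 h compound exposure, 37 °C | detection = luminescence read with Steady-Glo | read-out = percent activation relative to tunicamycin control | controls = tunicamycin high control, DMSO low control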
# Numbers without * were called inactive; . = not tested or not shown.
SMILES,A1 inh,CHOP inhibitor,XBP1 UPR activ,CHOP UPR activ
CN(C)c1ccc(C(CN)c2c[nH]c3ccccc23)cc1 (stereo not drawn),1,-9,-6,2
CCN(CC)C(=O)CSc1nc2ccc(NC(=O)CSc3nnc(COc4ccccc4C)n3C)cc2s1,0,56,-1,-4
CSc1cccc(CN2CCC(n3nccc3NC(=O)C3CC3)CC2)c1,.,.,-9,1
CCC(C)c1ccc(NC(=S)NCCn2cc(Cl)cn2)cc1 (stereo not drawn),1,11,-4,-1
CC(=O)Nc1ccc(NC(=O)C(C)OC(=O)C(C)SCC(=O)Nc2ccc(C)cc2)cc1 (stereo not drawn),1,.,-2,0
CC(C)NC(=O)C1(O)c2ccccc2NC(=O)N1c1ccc(Cl)c(Cl)c1 (stereo not drawn),1,81*,-1,-1
CCCC1Cc2c(sc3nc(SC)nc(N)c23)CO1 (stereo not drawn),0,74*,-1,2
COc1ccc(-n2nc(C(=O)Nc3ccc(OC)c(OC)c3)c3c4ccccc4n(C)c3c2=O)cc1,0,72*,1,2
CC(C)Oc1cc(NC(=O)CSCC(=O)Nc2cccc(C(F)(F)F)c2)c(Cl)cc1Cl,-1,100*,-4,-1
O=C1NN(c2cccc(Br)c2)C(=O)/C1=C\c1ccccc1,0,.,-1,4
CCN(CC)S(=O)(=O)c1ccc(Oc2ccc(S(=O)(=O)N(CC)CC)cc2)cc1,1,72*,-4,5
CC(=O)Nc1ccc(N(CC(=O)NC2CCCCC2)C(=O)Cn2nnc(-c3ccccc3)n2)cc1,0,.,0,1
Cc1cc(C(C#N)c2ccc(Cl)cc2)c(Cl)cc1NC(=O)c1cc(I)cc(I)c1O (stereo not drawn),5.8*,.,1,0
COCC1CCCC1OS(N)(=O)=O (stereo not drawn),0,.,0,-1
CCOC(=O)CCCNS(=O)(=O)c1c(C)ccc2nsnc12,6.6*,19,-2,-1
CC(C)c1ccc(CNC(=O)CSCC(=O)Nc2ccc3ccccc3c2)cc1,0,86*,-2,3
Cc1cccc(NC(=O)c2nc[nH]c2C(=O)Nc2cccc(C)c2)c1,0,87*,3,1
Cc1ccc(C)c(N2CCN(C(=O)c3ccc(CS(=O)(=O)c4ccccc4C)o3)CC2)c1,0,.,3,0
CCOC(=O)/C(=C\c1cccnc1)C(=O)c1cc(C(C)=O)c(Nc2ccccc2)s1,22*,.,-15,-11
CNC(=S)N(CCc1c(C)[nH]c2ccc(F)cc12)Cc1ccco1,0,.,0,1
CC(=O)Nc1cccc(NC(=O)CSc2ncc(C(=O)Nc3ccccc3)c(=O)n2C)c1,-7,.,-5,202*
Cn1cccc1C(=O)OCC(=O)Nc1ccc2c(c1)OCO2,0,-13,1,7
Cc1nn(C(=O)c2ccco2)c(C)c1Sc1ccc(Br)cc1,1,21,-1,4
CCCNC(=O)COC(=O)c1ccccc1OCC(=O)Nc1ccc(Br)cc1,0,80*,-1,7
Cc1ccc(C(=O)CSc2nnc(-c3ccc4[nH]c(C)c(C)c4c3)o2)cc1C,-1,74*,-1,0
SMILES,A1 inh,CHOP inhibitor,XBP1 UPR activ,CHOP UPR activ
COc1cccc(NS(=O)(=O)c2cc(C)sc2C)c1,0,75*,-2,3
Cc1ccc(-n2nc(C)c(C(=O)Nc3cccc(C(=O)NC4CC4)c3)n2)c(C)c1,1,.,-1,-1
Cn1c(=O)c2c(SCC(=O)N3CCCc4ccccc43)nc(CC(C)(C)C)nc2n(C)c1=O,0,84*,-2,4
COCC(=O)Nc1nc2ccc(C)cc2s1,-6,34,-1,1
COCCn1c(C)cc(C2=NNC(=Nc3ccc(Cl)cc3Cl)SC2)c1C,1,31,0,0
O=C(Nc1cccc(S(=O)(=O)N2CCCCCC2)c1)C1CCN(C(=O)c2ccc(Cl)cc2)CC1,1,.,-2,0
Cc1nn(C(C)(C)C)c(OC(=O)c2ccco2)c1Sc1ccccc1,1,75*,1,1
CCCCCC(=O)N/N=C(\C)c1ccccn1,1,29,1,-1
CCCCCCCC(=O)NNC(=O)c1c(O)c2ccccc2[nH]c1=O,0,70*,1,0
CCN(CC)C(=O)[C@H]1CC(CC(=O)NCC23CC4CC(CC(C4)C2)C3)C(=O)N2CCc3c([nH]c4ccccc34)[C@]12C (stereo partly drawn),.,.,19,6
CCC1(C)Cc2ccccc2-c2nc3n(c(=O)c21)CCCCC3 (stereo not drawn),.,81*,-2,1
Cc1ccc(C)c(OC(=O)CN2C(=O)c3ccccc3C2=O)c1,0,.,-2,0
CCCCCCCC1c2c(c(C)c(C)oc2=O)Oc2c(C)c(C)oc(=O)c21,0,.,-6,1
Cc1cc(C)nc(N/N=C/C2=C(O)CC(c3ccc(F)cc3)CC2=O)n1 (stereo not drawn),-1,75*,-3,11
O=C1/C(=C/c2cccnc2)Oc2cc(OS(=O)(=O)c3ccc(Cl)cc3)ccc21,0,78*,0,2
O=[N+]([O-])c1ccc(-c2nn(-c3ccccc3)cc2/C=N/n2c(-c3ccncc3)n[nH]c2=S)cc1,1,94*,1,3
CC(=N\Nc1ccc(Cl)cc1)/C(=N/O)C(=O)Nc1ccccc1,-1,5,-2,-1
CCC(=O)Nc1cc(-c2nn(C)c(=O)c3ccccc23)ccc1N1CCOCC1,1,-2,5,-2
Cc1cc(NC(=O)c2ccc(Cl)cc2)c(C)cc1O,-2,2,1,3
Cc1ccc(C(=O)Nc2ccccc2C(=O)NCc2ccccc2)cc1,0,80*,1,1
O=C(Nc1ccc2c(c1)OCO2)N1CCN(c2ccc(F)cc2)CC1,0,78*,-1,0
CC(C)(C)c1ccc(C(=O)NC(=S)Nc2nc3c(s2)CCCC3)cc1,0,-14,-3,-2
COc1cccc(NC(=O)Nc2ccncc2)c1,-5,-4,2,-1
Cc1c(CCO)c(=O)n2c([nH]c3ccccc32)c1C#N,1,.,-5,-2
N#Cc1nc(COc2ccccc2F)oc1NCCc1ccccc1,2,80*,0,3
COC(=O)c1ccc2c(=O)n(Cc3ccc(C(=O)NCCCN4CCC(C)CC4)cc3)c(=S)[nH]c2c1,-1,0,0,-1
CC(=O)Nc1ccc(S(=O)(=O)NCCC(=O)OCC(=O)NNC(=O)c2ccccc2)cc1,0,.,2,1
CSc1ccccc1NC(=O)CN(C)Cc1ccc(Br)cc1,1,80*,1,2

# Screening results deposited in PubChem BioAssay by several laboratories.
